Structures can show the parent of a compound that is named as a salt.
What was measured:
Type in all cases: functional, cell-based
[1] = test system: HL-60; test: Cytotoxicity against human HL60 cells assessed as inhibition of cell proliferation after 72 hrs by MTT assay; settings: HL-60, 72 h
In short: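 HL-60 promyelocytic leukemia cells were plated 24 h ahead, then exposed continuously to varying compound concentrations for 72 h. Proliferation inhibition was determined by MTT assay. Adriamycin served as the positive control.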

[2] = test system: MCF7; test: Cytotoxicity against human MCF7 cells assessed as inhibition of cell proliferation after 72 hrs by SRB assay; settings: MCF7, 72 h
In short: (§1)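 Sulforhodamine B (SRB) read-out of proliferation inhibition. Cells (A549 lung adenocarcinoma; MCF-7 breast cancer) were seeded 24 h before treatment, then exposed continuously to a range of compound concentrations for 72 h. Inhibition rates were derived from the SRB signal. Adriamycin served as the positive control.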

[3] = test system: A549; test: Cytotoxicity against human A549 cells assessed as inhibition of cell proliferation after 72 hrs by SRB assay; settings: A549, 72 h; in short: as §1

**Q.** `COc1cccc2c1C(=O)c1c(O)c3c(c(O)c1C2=O)C[C@@](O)(C(=O)CO)C[C@@H]3O[C@H]1C[C@H](N)[C@H](O)[C@H](C)O1` [DOXORUBICIN HYDROCHLORIDE] was tested. Which IC50 [1] did it give?
**A.** The IC50 was 0.13 µM.

**Q.** And the IC50 [2]?
**A.** The IC50 was 0.15 µM.

**Q.** What about the IC50 [3] of the same compound?
**A.** Its IC50 is 0.41 µM.

**Q.** What does the source list for `CC(C)CC(=O)O[C@H]1/C=C/C=C/C(=O)O[C@H]2[C@@H](C)C[C@@H]3[C@]2(O)[C@H](O)[C@@]2(CO)O[C@H]2[C@H]2[C@H]4OC5(c6ccccc6)O[C@@H]([C@@H](C)[C@@]23O5)[C@@]4(O)[C@](C)(O)C[C@H]2CC[C@H]1[C@H]2C` [REDIOCIDE A]?
**A.** IC50 [1]: > 10 µM; IC50 [2]: > 10 µM; IC50 [3]: > 10 µM

**Q.** With `C[C@H]1[C@@H]2CC[C@@H]1[C@@H](OC(=O)c1ccccc1)/C=C/C=C/C(=O)O[C@H]1[C@@H](C)C[C@@H]3[C@]1(O)[C@H](O)[C@@]1(CO)O[C@H]1[C@H]1[C@H]4OC5(c6ccccc6)O[C@@H]([C@@H](C)[C@@]13O5)[C@@]4(O)[C@](C)(O)C2` [REDIOCIDE C] as the compound, how does the IC50 [1] read?
**A.** The IC50 was over 10 µM.

**Q.** What about the IC50 [2] of the same compound?
**A.** Its IC50 is over 10 µM.

**Q.** What about the IC50 [3] of the same compound?
**A.** The IC50 was over 10 µM.

**Q.** Which results are given for `C=C(C)[C@@]12OC3(c4ccccc4)O[C@@H]1[C@@H]1[C@@H]4O[C@]4(C)[C@@H](O)[C@@]4(O)[C@@H](C[C@H](C)[C@@H]4O)[C@@]1(O3)[C@H](C)[C@@H]2OC(=O)c1ccccc1` [TRIGONOSIN A]?
**A.** IC50 [1]: > 10 µM; IC50 [2]: > 10 µM; IC50 [3]: > 10 µM

**Q.** How did the IC50 [1] turn out when `C=C(C)[C@@]12OC3(c4ccccc4)O[C@@H]1[C@@H]1[C@@H]4O[C@]4(CO)[C@@H](O)[C@@]4(O)[C@@H](C[C@H](C)[C@@H]4O)[C@@]1(O3)[C@H](C)[C@@H]2OC(=O)c1ccccc1` [TRIGONOSIN B] was run?
**A.** The IC50 was over 10 µM.

**Q.** And the IC50 [2]?
**A.** Its IC50 is over 10 µM.

**Q.** What about the IC50 [3] of the same compound?
**A.** The IC50 was over 10 µM.

**Q.** Which IC50 [1] does the source give for `C=C(C)[C@@]12OC3(c4ccccc4)O[C@@H]1[C@@H]1[C@H](O)[C@@](C)(O)[C@@H](O)[C@@]4(O)[C@@H](C[C@H](C)[C@@H]4O)[C@@]1(O3)[C@H](C)[C@@H]2OC(=O)c1ccccc1` [TRIGONOSIN C] here?
**A.** The IC50 was over 10 µM.

**Q.** What about the IC50 [2] of the same compound?
**A.** Its IC50 is over 10 µM.

**Q.** What about the IC50 [3] of the same compound?
**A.** The IC50 was over 10 µM.

**Q.** Which IC50 [1] does the source give for `C=C(C)[C@@]1(OC(=O)c2ccccc2)[C@H](OC(C)=O)[C@@H]2[C@H](OC(C)=O)[C@]3(C)O[C@@]4([C@@H]3O)[C@@H](O)[C@@H](C)C[C@H]4[C@@]2(O)[C@H](C)[C@@H]1OC(C)=O` [TRIGONOSIN D] here?
**A.** Its IC50 is over 10 µM.

**Q.** What about the IC50 [2] of the same compound?
**A.** Its IC50 is over 10 µM.

**Q.** What about the IC50 [3] of the same compound?
**A.** The IC50 was over 10 µM.

**Q.** For `C[C@H]1[C@@H]2CC[C@@H]1[C@H](OC(=O)c1ccccc1)/C=C/C=C/C(=O)O[C@H]1[C@@H](C)C[C@@H]3[C@]1(O)[C@H](O)[C@@]1(CO)O[C@H]1[C@H]1[C@H]4OC5(c6ccccc6)O[C@@H]([C@@H](C)[C@@]13O5)[C@@]4(O)[C@](C)(O)C2` [TRIGONOSIN E], which IC50 [1] is on record?
**A.** The IC50 was over 10 µM.

**Q.** What about the IC50 [2] of the same compound?
**A.** The IC50 was over 10 µM.

**Q.** What about the IC50 [3] of the same compound?
**A.** The IC50 was over 10 µM.

**Q.** Which IC50 [1] does the source give for `C[C@H]1[C@@H]2CC[C@@H]1[C@@H](OC(=O)c1ccccc1)/C=C/C=C\C(=O)O[C@H]1[C@@H](C)C[C@@H]3[C@]1(O)[C@H](O)[C@@]1(CO)O[C@H]1[C@H]1[C@H]4OC5(c6ccccc6)O[C@@H]([C@@H](C)[C@@]13O5)[C@@]4(O)[C@](C)(O)C2` [TRIGONOSIN F] here?
**A.** Its IC50 is over 10 µM.

**Q.** What about the IC50 [2] of the same compound?
**A.** The IC50 was over 10 µM.

**Q.** What about the IC50 [3] of the same compound?
**A.** The IC50 was over 10 µM.

**Q.** How did the IC50 [1] turn out when `C=C(C)[C@@]12OC3(c4ccccc4)O[C@@H]1[C@@H]1[C@@H]4O[C@]4(C)[C@@H](O)[C@]4(O)C(=O)C(C)=C[C@H]4[C@@]1(O3)[C@H](C)[C@@H]2OC(=O)c1ccccc1` [TRIGOXYPHIN A] was run?
**A.** Its IC50 is over 10 µM.

**Q.** And the IC50 [2]?
**A.** The IC50 was over 10 µM.

**Q.** And the IC50 [3]?
**A.** The IC50 was over 10 µM.

**Q.** `C=C(C)[C@@]12OC3(c4ccccc4)O[C@@H]1[C@@H]1[C@@H]4O[C@]4(C)[C@@H](O)[C@]4(O)C(=O)[C@@H](C)C[C@H]4[C@@]1(O3)[C@H](C)[C@@H]2OC(=O)c1ccccc1` [TRIGOXYPHIN B] was tested. Which IC50 [1] did it give?
**A.** The IC50 was over 10 µM.

**Q.** And the IC50 [2]?
**A.** The IC50 was over 10 µM.

**Q.** What about the IC50 [3] of the same compound?
**A.** The IC50 was over 10 µM.

Source: ChEMBL document CHEMBL1764966, “Trigonosins A-F, daphnane diterpenoids from Trigonostemon thyrsoideum” (J Nat Prod, 2011)
